Converted amounts (≈) assume the structure as drawn. Like-named read-outs stand apart in the source and are kept apart here.
Columns and labels:
[1] = tested on: P. aeruginosa strains TRPA161 and TRPA162; test: Colistin potentiation, colistin-resistant P. aeruginosa strains; assay type: cell-based, Pseudomonas aeruginosa; settings: no adjuvant
Outline: (§1)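 Broth microdilution in CAMHB: strains are grown 6 h and diluted to 5 × 10^5 CFU/mL. Test compound is added from DMSO stock, and colistin (from water stock) is serially diluted in the compound-dosed suspension. An undosed aliquot gives the colistin MIC alone. Plates are incubated stationary at 37 °C for 16 h and read at OD600. MIC is 90% growth inhibition versus untreated. Run in duplicate, repeated at least twice.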

[2] = tested on: A. baumannii 4106 (AB4106); test: Broth microdilution colistin potentiation, AB4106; assay type: cell-based, Acinetobacter baumannii
[3] = tested on: colistin-resistant A. baumannii strains; assay type: cell-based, Acinetobacter baumannii; settings: no adjuvant
[4] = tested on: colistin-resistant K. pneumoniae strains; test: Colistin potentiation, panel of colistin-resistant K. pneumoniae strains; assay type: cell-based, Klebsiella pneumoniae; settings: no adjuvant
Outline: as §1

K. pneumoniae B9 (KPB9) [5] = test: Broth microdilution colistin potentiation, KPB9; assay type: cell-based, Klebsiella pneumoniae
AB4106 = test: MIC in the presence of polymyxin B nonapeptide; assay type: cell-based, Acinetobacter baumannii; settings: 10 μg/mL
NF-κB = NF-κB luciferase reporter assay in HEK293 recombinant cells; assay type: cell-based; settings: Homo sapiens, HEK293, read-out: Inhibition of NF-κB IC50
K. pneumoniae B9 (KPB9) [6] = test: Broth microdilution standalone MIC, KPB9; assay type: cell-based; settings: Klebsiella pneumoniae, read-out: standalone MIC against KPB9
[7] = tested on: A. baumannii 4106 (AB4106); test: Broth microdilution standalone MIC, AB4106; assay type: cell-based; settings: Acinetobacter baumannii, read-out: standalone MIC against AB4106

colistin
colistin MIC alone ([1]; strain TRPA 161): 1024 µg/mL | colistin MIC alone ([1]; strain TRPA 162): 1024 µg/mL | AB4106 MIC of colistin alone ([2]; no adjuvant): 2048 µg/mL | colistin MIC alone ([3]; strain AB 1E4): >512 µg/mL | colistin MIC alone ([3]; strain AB 1F9): >512 µg/mL | colistin MIC alone ([3]; strain AB 1G2): >512 µg/mL | colistin MIC alone ([3]; strain AB 2A8): >512 µg/mL | colistin MIC alone ([3]; strain AB 3941): 1024 µg/mL | colistin MIC alone ([3]; strain AB 4112): 2048 µg/mL | colistin MIC alone ([3]; strain AB 17978 mcr-1): 64 µg/mL | colistin MIC alone ([4]; strain KP C3): 128 µg/mL | colistin MIC alone ([4]; strain KP E2): 512 µg/mL | colistin MIC alone ([4]; strain KP F3): 128 µg/mL | colistin MIC alone ([4]; strain KP F9): 256 µg/mL | colistin MIC alone ([4]; strain KP F2210291 mcr-1): 16 µg/mL | colistin MIC alone ([4]; strain KP H2): 256 µg/mL | colistin MIC alone ([4]; strain KP I2): 512 µg/mL | KPB9 MIC of colistin alone (K. pneumoniae B9 (KPB9) [5]; no adjuvant): 512 µg/mL

polymyxin B nonapeptide [PMBN]
toxicity against AB4106 (AB4106): no toxicity

O=C(Nc1cc(C(F)(F)F)cc(C(F)(F)F)c1)c1cc(Cl)ccc1O [IMD-0354 4, IMD-0354]
AB4106 colistin MIC in the presence of compound ([2]; compound at 5 μM, AB4106): 2 µg/mL | AB4106 fold reduction of colistin MIC ([2]; compound at 5 μM, vs colistin alone (2048 μg/mL)): 1024 fold | IC50 (NF-κB): 1070 ± 60 nM | MIC (K. pneumoniae B9 (KPB9) [6]): 50 µM (≈ 19.2 µg/mL) | MIC [7]: 50 µM (≈ 19.2 µg/mL) | KPB9 colistin MIC in the presence of compound (K. pneumoniae B9 (KPB9) [5]; compound at 5 μM, KPB9): 0.5 µg/mL | KPB9 fold reduction of colistin MIC (K. pneumoniae B9 (KPB9) [5]; compound at 5 μM, vs colistin alone (512 μg/mL)): 1024 fold

From publication PMC8958665 (ACS infectious diseases, 2021)
